Legend:
Hepatitis C virus [1] = assay: Antiviral activity against HCV genotype 1b Con1 harboring HCV genotype 1a H77 NS3 A156T mutant infected in human HuH7 cells assessed as inhibition of viral replication after 96 hrs by luciferase reporter gene assay; format: functional, organism-based, Hepacivirus hominis; conditions: isolate Con1, Huh-7, 96 h
In short: (§1)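 Cell-based replicon antiviral assays against wild-type HCV and the R155K, A156T, D168A and D168V variants. Potency was expressed as EC50.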

Hepatitis C virus [2] = assay: Antiviral activity against HCV genotype 1b Con1 harboring HCV genotype 1a H77 wild type NS3 infected in human HuH7 cells assessed as inhibition of viral replication after 96 hrs by luciferase reporter gene assay; format: functional, organism-based, Hepacivirus hominis; conditions: isolate Con1, Huh-7, 96 h; in short: as §1
Hepatitis C virus [3] = assay: Antiviral activity against HCV genotype 1b Con1 harboring HCV genotype 1a H77 NS3 D168V mutant infected in human HuH7 cells assessed as inhibition of viral replication after 96 hrs by luciferase reporter gene assay; format: functional, organism-based, Hepacivirus hominis; conditions: isolate Con1, Huh-7, 96 h; in short: as §1
Hepatitis C virus [4] = assay: Antiviral activity against HCV genotype 1b Con1 harboring HCV genotype 1a H77 NS3 D168A mutant infected in human HuH7 cells assessed as inhibition of viral replication after 96 hrs by luciferase reporter gene assay; format: functional, organism-based, Hepacivirus hominis; conditions: isolate Con1, Huh-7, 96 h; in short: as §1
Hepatitis C virus [5] = assay: Antiviral activity against HCV genotype 1b Con1 harboring HCV genotype 1a H77 NS3 R155K mutant infected in human HuH7 cells assessed as inhibition of viral replication after 96 hrs by luciferase reporter gene assay; format: functional, organism-based, Hepacivirus hominis; conditions: isolate Con1, Huh-7, 96 h; in short: as §1
[6] = target: Hepatitis C virus serine protease, NS3/NS4A (Hepatitis C virus, UniProt A3EZI9+D2K2A8, R155K); assay: Inhibition of HCV genotype 1a NS3/4A protease R155K mutant expressed in Escherichia coli BL21(DE3) using Ac-DE-Dap(QXL 520)-EE-Abu-psi-[COO]AS-C(5-FAMsp)-NH2 as substrate preincubated for 1 hr followed by substrate addition; set-up: species or system Hepatitis C virus subtype 1a
In short: (§2)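 Enzyme inhibition constants (Ki) were determined against GT1a NS3/4A protease in three forms: wild type, R155K and D168A.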

[7] = target: Hepatitis C virus serine protease, NS3/NS4A (Hepatitis C virus, UniProt A3EZI9+D2K2A8, D168A); assay: Inhibition of HCV genotype 1a NS3/4A protease D168A mutant expressed in Escherichia coli BL21(DE3) using Ac-DE-Dap(QXL 520)-EE-Abu-psi-[COO]AS-C(5-FAMsp)-NH2 as substrate preincubated for 1 hr followed by substrate addition; set-up: species or system Hepatitis C virus subtype 1a; in short: as §2
[8] = target: Hepatitis C virus serine protease, NS3/NS4A (Hepatitis C virus, UniProt A3EZI9+D2K2A8); assay: Inhibition of wild type HCV genotype 1a NS3/4A protease expressed in Escherichia coli BL21(DE3) using Ac-DE-Dap(QXL 520)-EE-Abu-psi-[COO]AS-C(5-FAMsp)-NH2 as substrate preincubated for 1 hr followed by substrate addition; set-up: species or system Hepatitis C virus subtype 1a; in short: as §2
Hepatitis C virus [9] = assay: Selectivity ratio of EC50 for HCV genotype 1b Con1 harboring HCV genotype 1a H77 NS3 D168V mutant infected in human HuH7 cells to EC50 for HCV genotype 1b Con1 harboring HCV genotype 1a H77 wild type NS3 infected in human HuH7 cells; format: functional, Hepacivirus hominis, isolate Con1
Hepatitis C virus [10] = assay: Selectivity ratio of EC50 for HCV genotype 1b Con1 harboring HCV genotype 1a H77 NS3 D168A mutant infected in human HuH7 cells to EC50 for HCV genotype 1b Con1 harboring HCV genotype 1a H77 wild type NS3 infected in human HuH7 cells; format: functional, Hepacivirus hominis, isolate Con1
Hepatitis C virus [11] = assay: Selectivity ratio of EC50 for HCV genotype 1b Con1 harboring HCV genotype 1a H77 NS3 A156T mutant infected in human HuH7 cells to EC50 for HCV genotype 1b Con1 harboring HCV genotype 1a H77 wild type NS3 infected in human HuH7 cells; format: functional, Hepacivirus hominis, isolate Con1
Hepatitis C virus [12] = assay: Selectivity ratio of EC50 for HCV genotype 1b Con1 harboring HCV genotype 1a H77 NS3 R155K mutant infected in human HuH7 cells to EC50 for HCV genotype 1b Con1 harboring HCV genotype 1a H77 wild type NS3 infected in human HuH7 cells; format: functional, Hepacivirus hominis, isolate Con1

Compound	EC50 (Hepatitis C virus [1])	EC50 (Hepatitis C virus [2])	EC50 (Hepatitis C virus [3])	EC50 (Hepatitis C virus [4])	EC50 (Hepatitis C virus [5])	Ki [6]	Ki [7]	Ki [8]	Ratio EC50 (Hepatitis C virus [9])	Ratio EC50 (Hepatitis C virus [10])	Ratio EC50 (Hepatitis C virus [11])	Ratio EC50 (Hepatitis C virus [12])
C=C[C@@H]1C[C@]1(NC(=O)[C@@H]1C[C@@H]2CN1C(=O)[C@H](C(C)(C)C)NC(=O)O[C@@H]1C[C@H]1CCCCCc1nc3ccc(OC)cc3nc1O2)C(=O)NS(=O)(=O)C1(C)CC1	200 nM	0.12 nM	5.3 nM	11 nM	1.9 nM	–	–	–	–	–	–	–
C=C[C@@H]1C[C@]1(NC(=O)[C@@H]1C[C@@H](Oc2nc3cc(OC)ccc3nc2C(F)(F)F)CN1C(=O)[C@@H](NC(=O)OC1CCCC1)C(C)(C)C)C(=O)NS(=O)(=O)C1(C)CC1	–	–	–	–	–	22 nM	516 nM	22 nM	–	–	–	–
C=C[C@@H]1C[C@]1(NC(=O)[C@@H]1C[C@@H](Oc2nc3cc(OC)ccc3nc2Cl)CN1C(=O)[C@@H](NC(=O)OC1CCCC1)C(C)(C)C)C(=O)NS(=O)(=O)C1(C)CC1	163 nM	3.1 nM	23 nM	25 nM	27 nM	5.2 nM	51 nM	3.9 nM	7.4	8.1	53	8.7
C=C[C@@H]1C[C@]1(NC(=O)[C@@H]1C[C@@H](Oc2nc3cc(OC)ccc3nc2C)CN1C(=O)[C@@H](NC(=O)OC1CCCC1)C(C)(C)C)C(=O)NS(=O)(=O)C1(C)CC1	87 nM	4.5 nM	59 nM	45 nM	28 nM	10 nM	140 nM	7.1 nM	13	10	19	6.2
CCc1nc2ccc(OC)cc2nc1O[C@@H]1C[C@H]2C(=O)N[C@]3(C(=O)NS(=O)(=O)C4CC4)C[C@H]3/C=C\CCCCC[C@H](NC(=O)OC(C)(C)C)C(=O)N2C1	–	–	–	–	–	3.1 nM	91 nM	2 nM	28	19	29	5.5
C=C[C@@H]1C[C@]1(NC(=O)[C@@H]1C[C@@H](Oc2nc3cc(OC)ccc3nc2CC)CN1C(=O)[C@@H](NC(=O)OC1CCCC1)C(C)(C)C)C(=O)NS(=O)(=O)C1(C)CC1	–	–	–	–	–	13 nM	145 nM	6.9 nM	–	–	–	–
C=C[C@@H]1C[C@]1(NC(=O)[C@@H]1C[C@@H](Oc2nc3cc(OC)ccc3nc2Cl)CN1C(=O)[C@@H](NC(=O)OC(C)(C)C)C(C)(C)C)C(=O)NS(=O)(=O)C1CC1	107 nM	6.6 nM	12 nM	38 nM	10 nM	2.2 nM	128 nM	7.8 nM	1.8	5.8	16	1.5
C=C[C@@H]1C[C@]1(NC(=O)[C@@H]1C[C@@H](Oc2nc3cc(OC)ccc3nc2CC)CN1C(=O)[C@@H](NC(=O)OC1CCCC1)C(C)(C)C)C(=O)NS(=O)(=O)C1CC1	–	–	–	–	–	15 nM	350 nM	9.8 nM	–	–	–	–
C=C[C@@H]1C[C@]1(NC(=O)[C@@H]1C[C@@H](Oc2nc3cc(OC)ccc3nc2CC)CN1C(=O)[C@@H](NC(=O)OC(C)(C)C)C(C)(C)C)C(=O)NS(=O)(=O)C1CC1	73 nM	24 nM	> 500 nM	> 500 nM	50 nM	17 nM	642 nM	19 nM	>21	>21	3	2.1
C=C[C@@H]1C[C@]1(NC(=O)[C@@H]1C[C@@H](Oc2nc3cc(OC)ccc3nc2C(F)(F)F)CN1C(=O)[C@@H](NC(=O)OC(C)(C)C)C(C)(C)C)C(=O)NS(=O)(=O)C1CC1	–	–	–	–	–	24 nM	723 nM	87 nM	–	–	–	–
C=C[C@@H]1C[C@]1(NC(=O)[C@@H]1C[C@@H](Oc2nc3cc(OC)ccc3nc2C(C)C)CN1C(=O)[C@@H](NC(=O)OC(C)(C)C)C(C)(C)C)C(=O)NS(=O)(=O)C1CC1	–	–	–	–	–	49 nM	1090 nM	32 nM	–	–	–	–
C=C[C@@H]1C[C@]1(NC(=O)[C@@H]1C[C@@H](Oc2nc3cc(OC)ccc3nc2CC)CN1C(=O)[C@@H](NC(=O)OC(C)(C)C)C(C)(C)C)C(=O)NS(=O)(=O)C1(C)CC1	–	–	–	–	–	14 nM	385 nM	16 nM	–	–	–	–
C=C[C@@H]1C[C@]1(NC(=O)[C@@H]1C[C@@H](Oc2nc3cc(OC)ccc3nc2C(F)(F)F)CN1C(=O)[C@@H](NC(=O)OC(C)(C)C)C(C)(C)C)C(=O)NS(=O)(=O)C1(C)CC1	–	–	–	–	–	12 nM	513 nM	46 nM	–	–	–	–
C=C[C@@H]1C[C@]1(NC(=O)[C@@H]1C[C@@H](Oc2nc3cc(OC)ccc3nc2C)CN1C(=O)[C@@H](NC(=O)OC(C)(C)C)C(C)(C)C)C(=O)NS(=O)(=O)C1CC1	–	–	–	–	–	8.5 nM	290 nM	18 nM	–	–	–	–
C=C[C@@H]1C[C@]1(NC(=O)[C@@H]1C[C@@H](Oc2nc3cc(OC)ccc3nc2C(F)(F)F)CN1C(=O)[C@@H](NC(=O)OC1CCCC1)C(C)(C)C)C(=O)NS(=O)(=O)C1CC1	–	–	–	–	–	26 nM	703 nM	34 nM	–	–	–	–
C=C[C@@H]1C[C@]1(NC(=O)[C@@H]1C[C@@H](Oc2nc3cc(OC)ccc3nc2C)CN1C(=O)[C@@H](NC(=O)OC(C)(C)C)C(C)(C)C)C(=O)NS(=O)(=O)C1(C)CC1	–	–	–	–	–	14 nM	265 nM	14 nM	–	–	–	–
C=C[C@@H]1C[C@]1(NC(=O)[C@@H]1C[C@@H](Oc2nc3cc(OC)ccc3nc2Cl)CN1C(=O)[C@@H](NC(=O)OC1CCCC1)C(C)(C)C)C(=O)NS(=O)(=O)C1CC1	292 nM	7.4 nM	54 nM	50 nM	40 nM	4.1 nM	99 nM	3.8 nM	7.3	6.8	40	5.4
C=C[C@@H]1C[C@]1(NC(=O)[C@@H]1C[C@@H](Oc2nc3cc(OC)ccc3nc2C)CN1C(=O)[C@@H](NC(=O)OC1CCCC1)C(C)(C)C)C(=O)NS(=O)(=O)C1CC1	164 nM	10 nM	150 nM	101 nM	48 nM	9.6 nM	144 nM	9.2 nM	15	10	16	4.8
C=C[C@@H]1C[C@]1(NC(=O)[C@@H]1C[C@@H](Oc2nc3cc(OC)ccc3nc2Cl)CN1C(=O)[C@@H](NC(=O)OC(C)(C)C)C(C)(C)C)C(=O)NS(=O)(=O)C1(C)CC1	100 nM	6.3 nM	12 nM	30 nM	10 nM	3.8 nM	119 nM	6.1 nM	1.9	4.8	16	1.6
C=C[C@@H]1C[C@]1(NC(=O)[C@@H]1C[C@@H](Oc2nc3cc(OC)ccc3nc2C(C)C)CN1C(=O)[C@@H](NC(=O)OC1CCCC1)C(C)(C)C)C(=O)NS(=O)(=O)C1(C)CC1	–	–	–	–	–	43 nM	1000 nM	21 nM	–	–	–	–
C=C[C@@H]1C[C@]1(NC(=O)[C@@H]1C[C@@H](Oc2nc3cc(OC)ccc3nc2C(C)C)CN1C(=O)[C@@H](NC(=O)OC1CCCC1)C(C)(C)C)C(=O)NS(=O)(=O)C1CC1	–	–	–	–	–	55 nM	985 nM	17 nM	–	–	–	–
C=C[C@@H]1C[C@]1(NC(=O)[C@@H]1C[C@@H](Oc2nc3cc(OC)ccc3nc2C(C)C)CN1C(=O)[C@@H](NC(=O)OC(C)(C)C)C(C)(C)C)C(=O)NS(=O)(=O)C1(C)CC1	–	–	–	–	–	27 nM	1180 nM	29 nM	–	–	–	–

Source: ChEMBL document CHEMBL4196119, “Quinoxaline-Based Linear HCV NS3/4A Protease Inhibitors Exhibit Potent Activity against Drug Resistant Variants” (ACS Med Chem Lett, 2018)
